Source: ChEMBL document CHEMBL4304834, “3-Amino-chromanes and Tetrahydroquinolines as Selective 5-HT2B, 5-HT7, or σ1 Receptor Ligands” (ACS Med Chem Lett, 2019)

Assays:
Type in all cases: cell-based
[1] = target: T1, Alpha-2C adrenergic receptor (Homo sapiens, UniProt P18825); experiment: Displacement of [3H]-Rauwolscine from human recombinant adrenergic Alpha2C receptor expressed in stable MDCK cells after 90 mins by microbeta scintillation counting method
T1 sequence (P18825 whole entry): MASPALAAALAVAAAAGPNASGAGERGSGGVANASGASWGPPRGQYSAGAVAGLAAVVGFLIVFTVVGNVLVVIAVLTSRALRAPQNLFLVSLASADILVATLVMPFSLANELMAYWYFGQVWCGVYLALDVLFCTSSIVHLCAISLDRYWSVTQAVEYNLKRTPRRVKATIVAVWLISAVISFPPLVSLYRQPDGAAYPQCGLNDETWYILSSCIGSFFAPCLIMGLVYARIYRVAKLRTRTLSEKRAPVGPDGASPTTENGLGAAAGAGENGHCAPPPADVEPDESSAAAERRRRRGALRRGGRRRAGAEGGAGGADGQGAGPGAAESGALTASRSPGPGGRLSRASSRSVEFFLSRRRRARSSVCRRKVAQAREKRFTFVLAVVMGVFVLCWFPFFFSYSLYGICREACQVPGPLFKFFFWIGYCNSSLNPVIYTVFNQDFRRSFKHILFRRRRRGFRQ
Method in brief: (§1)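 Radioligand binding was run by the NIMH Psychoactive Drug Screening Program. Compounds were first screened at 10 μM. Those giving ≥50% binding were taken to full competition curves. Ki is reported as pKi from a sigmoidal curve fit of triplicate measurements in a single experiment; the error is the curve-fit error.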

[2] = target: Sigma intracellular receptor 2 (Homo sapiens, UniProt Q5BJF2); experiment: Displacement of […] from human recombinant sigma2 receptor expressed in HEKT cells after 90 mins by microbeta scintillation counting method
Method in brief: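 Run by NIMH Psychoactive Drug Screening Program. Otherwise, competition binding curves are generated and pKi is taken from a sigmoidal curve fit. Data are either triplicate measurements within one experiment, with the error from the fit, or the mean of repeated experiments, each run in triplicate.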

[3] = target: 5-hydroxytryptamine receptor 1B (Homo sapiens, UniProt P28222); experiment: Displacement of [3H]5-CT from human recombinant 5-HT1B receptor expressed in stable HEK cells after 90 mins by microbeta scintillation counting method; method in brief: as §1
[4] = target: 5-hydroxytryptamine receptor 1E (Homo sapiens, UniProt P28566); experiment: Displacement of [3H]-HT from human recombinant 5-HT1E receptor expressed in stable HEK cells at 10 uM after 90 mins by microbeta scintillation counting method relative to control
Method in brief: (§2)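 Radioligand binding run by the NIMH Psychoactive Drug Screening Program. […] Otherwise Ki comes from sigmoidal curve fits of triplicate measurements in a single experiment, or is averaged over repeated experiments each run in triplicate.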

[5] = target: T2, Muscarinic acetylcholine receptor M5 (Homo sapiens) (UniProt P08912); experiment: Displacement of [3H]-QNB/[3H]-NMS from human recombinant Muscarinic acetylcholine M5 receptor expressed in stable CHO cells at 10 uM after 90 mins by microbeta scintillation counting method relative to control
T2 sequence (whole entry): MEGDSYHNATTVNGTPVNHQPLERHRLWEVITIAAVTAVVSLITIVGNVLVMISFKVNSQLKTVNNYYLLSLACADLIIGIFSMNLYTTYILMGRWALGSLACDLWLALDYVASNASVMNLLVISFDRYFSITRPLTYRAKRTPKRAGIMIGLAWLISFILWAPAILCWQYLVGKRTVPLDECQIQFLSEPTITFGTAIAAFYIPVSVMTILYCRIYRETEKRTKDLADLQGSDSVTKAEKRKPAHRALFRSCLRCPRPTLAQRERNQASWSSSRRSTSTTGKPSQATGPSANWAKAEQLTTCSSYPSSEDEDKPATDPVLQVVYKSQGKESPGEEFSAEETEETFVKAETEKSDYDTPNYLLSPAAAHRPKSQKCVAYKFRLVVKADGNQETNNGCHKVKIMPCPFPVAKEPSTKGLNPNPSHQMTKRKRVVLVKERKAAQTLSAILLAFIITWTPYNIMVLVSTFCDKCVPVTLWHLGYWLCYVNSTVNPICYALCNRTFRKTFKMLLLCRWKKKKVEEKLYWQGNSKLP

[6] = target: T3, Muscarinic acetylcholine receptor M2 (Homo sapiens, UniProt P08172); experiment: Displacement of [3H]-QNB/[3H]-NMS from human recombinant Muscarinic acetylcholine M2 receptor expressed in stable CHO cells after 90 mins by microbeta scintillation counting method; method in brief: as §1
T3 sequence (P08172 whole entry): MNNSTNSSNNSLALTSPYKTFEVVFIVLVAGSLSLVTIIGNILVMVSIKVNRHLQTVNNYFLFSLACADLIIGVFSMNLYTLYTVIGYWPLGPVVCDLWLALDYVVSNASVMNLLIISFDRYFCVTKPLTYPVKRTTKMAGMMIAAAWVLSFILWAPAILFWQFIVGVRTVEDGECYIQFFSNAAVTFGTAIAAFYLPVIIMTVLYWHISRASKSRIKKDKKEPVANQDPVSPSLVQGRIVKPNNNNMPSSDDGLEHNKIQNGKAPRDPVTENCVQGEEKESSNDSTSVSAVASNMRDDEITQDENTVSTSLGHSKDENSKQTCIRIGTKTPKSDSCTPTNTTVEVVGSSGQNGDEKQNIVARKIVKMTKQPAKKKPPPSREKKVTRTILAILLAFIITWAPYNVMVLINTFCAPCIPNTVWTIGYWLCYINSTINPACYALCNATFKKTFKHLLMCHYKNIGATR

[7] = target: T4, 5-hydroxytryptamine receptor 2C (Homo sapiens, UniProt P28335); experiment: Displacement of [3H]-Mesulergine from human recombinant 5-HT2C receptor expressed in HEKT cells after 90 mins by microbeta scintillation counting method; method in brief: as §2
T4 sequence (P28335 whole entry): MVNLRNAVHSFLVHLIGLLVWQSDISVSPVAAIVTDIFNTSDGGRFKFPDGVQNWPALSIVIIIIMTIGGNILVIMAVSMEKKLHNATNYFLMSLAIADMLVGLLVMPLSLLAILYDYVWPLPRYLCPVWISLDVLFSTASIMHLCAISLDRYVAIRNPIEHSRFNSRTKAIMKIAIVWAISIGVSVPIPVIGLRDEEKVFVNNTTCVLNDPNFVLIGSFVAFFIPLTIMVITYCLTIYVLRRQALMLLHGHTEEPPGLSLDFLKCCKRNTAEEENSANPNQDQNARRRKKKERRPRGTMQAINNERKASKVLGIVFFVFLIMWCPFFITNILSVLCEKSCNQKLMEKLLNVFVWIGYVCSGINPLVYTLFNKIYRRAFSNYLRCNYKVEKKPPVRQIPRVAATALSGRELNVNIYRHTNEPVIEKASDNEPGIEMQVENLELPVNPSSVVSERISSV

[8] = target: Beta-2 adrenergic receptor (Homo sapiens, UniProt P07550); experiment: Displacement of [3H]-CGP12177 from human recombinant adrenergic Beta2 receptor expressed in Flp-In HEK cells after 90 mins by microbeta scintillation counting method; method in brief: as §2
[9] = target: 5-hydroxytryptamine receptor 5A (Homo sapiens, UniProt P47898); experiment: Displacement of [3H]-LSD from human recombinant 5-HT5A receptor expressed in Flp-In CHO cells after 90 mins by microbeta scintillation counting method; method in brief: as §2
5-hydroxytryptamine receptor 5A, sequence (P47898 whole entry): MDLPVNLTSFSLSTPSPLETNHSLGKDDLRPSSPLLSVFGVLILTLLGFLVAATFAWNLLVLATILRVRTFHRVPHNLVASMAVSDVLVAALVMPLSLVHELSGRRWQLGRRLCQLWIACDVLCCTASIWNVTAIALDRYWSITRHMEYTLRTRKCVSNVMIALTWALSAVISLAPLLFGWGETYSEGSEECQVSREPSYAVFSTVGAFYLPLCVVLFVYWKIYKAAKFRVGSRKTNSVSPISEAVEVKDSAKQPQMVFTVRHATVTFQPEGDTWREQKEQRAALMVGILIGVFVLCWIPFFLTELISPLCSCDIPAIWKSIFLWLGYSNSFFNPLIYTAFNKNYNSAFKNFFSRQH

Beta-2 adrenergic receptor, sequence (P07550 whole entry): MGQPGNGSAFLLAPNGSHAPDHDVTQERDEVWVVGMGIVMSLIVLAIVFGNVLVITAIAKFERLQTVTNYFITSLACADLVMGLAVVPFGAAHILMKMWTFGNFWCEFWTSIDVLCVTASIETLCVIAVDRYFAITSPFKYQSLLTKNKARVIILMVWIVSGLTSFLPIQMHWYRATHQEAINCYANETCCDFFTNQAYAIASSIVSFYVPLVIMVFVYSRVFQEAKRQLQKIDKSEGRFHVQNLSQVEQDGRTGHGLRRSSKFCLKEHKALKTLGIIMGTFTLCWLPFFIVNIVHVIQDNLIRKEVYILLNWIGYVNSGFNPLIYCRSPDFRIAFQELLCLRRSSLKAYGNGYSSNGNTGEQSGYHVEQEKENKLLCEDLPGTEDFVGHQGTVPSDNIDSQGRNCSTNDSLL
5-hydroxytryptamine receptor 1B, sequence (P28222 whole entry): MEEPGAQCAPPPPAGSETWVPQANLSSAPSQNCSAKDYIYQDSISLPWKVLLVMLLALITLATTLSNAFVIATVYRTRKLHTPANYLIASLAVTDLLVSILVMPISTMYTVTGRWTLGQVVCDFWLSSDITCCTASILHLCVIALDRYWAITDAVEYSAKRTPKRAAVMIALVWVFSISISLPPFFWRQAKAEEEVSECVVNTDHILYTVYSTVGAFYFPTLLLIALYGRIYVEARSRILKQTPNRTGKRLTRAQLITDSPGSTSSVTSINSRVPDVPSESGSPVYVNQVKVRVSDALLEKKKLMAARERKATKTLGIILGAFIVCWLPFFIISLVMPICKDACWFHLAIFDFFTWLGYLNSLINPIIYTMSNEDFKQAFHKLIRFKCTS
5-hydroxytryptamine receptor 1E, sequence (P28566 whole entry): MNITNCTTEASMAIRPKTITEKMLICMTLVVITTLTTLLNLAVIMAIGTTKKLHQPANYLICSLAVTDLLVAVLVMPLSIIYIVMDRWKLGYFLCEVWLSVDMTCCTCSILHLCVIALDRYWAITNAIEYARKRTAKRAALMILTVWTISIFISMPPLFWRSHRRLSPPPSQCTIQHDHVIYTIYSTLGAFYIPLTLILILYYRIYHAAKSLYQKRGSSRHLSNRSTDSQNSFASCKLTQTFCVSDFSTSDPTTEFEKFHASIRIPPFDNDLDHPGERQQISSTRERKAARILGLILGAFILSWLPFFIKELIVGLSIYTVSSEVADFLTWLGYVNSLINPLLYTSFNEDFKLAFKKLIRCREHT
Sigma intracellular receptor 2, sequence (Q5BJF2 whole entry): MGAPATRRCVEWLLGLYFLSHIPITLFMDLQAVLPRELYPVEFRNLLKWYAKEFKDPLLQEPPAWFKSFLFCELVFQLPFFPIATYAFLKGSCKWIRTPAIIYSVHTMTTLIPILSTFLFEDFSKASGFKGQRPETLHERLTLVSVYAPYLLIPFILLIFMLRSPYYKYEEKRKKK

Row | Structure (SMILES) | Ki [1] [µM] | Ki [2] [µM] | Ki [3] [µM] | inhibition [4] [%] | inhibition [5] [%] | Ki [6] [µM] | Ki [7] [µM] | Ki [8] [µM] | Ki [9] [µM]
1 | COc1cc(OC)c2c(c1)OC[C@@]1(C)NCC[C@@H]21 (racemic) | > 10 | > 10 | > 10 | < 50 | < 50 | > 10 | 1.58 | 0.575 | –
2 | C[C@@]12CN(c3ccccc3)c3ccccc3[C@@H]1CCN2 (racemic) | 1 | 1 | > 10 | – | – | > 10 | > 10 | > 10 | –
3 | CC[C@H]1c2cc(OC)ccc2CC[C@@]1(C)N (racemic) | > 10 | > 10 | > 10 | < 50 | < 50 | > 10 | 2.51 | 5.01 | 2
4 | CC[C@H]1c2cc(C)ccc2OC[C@@]1(C)N (racemic) | > 10 | > 10 | > 10 | < 50 | < 50 | > 10 | 2.51 | > 10 | > 10
5 | CC[C@H]1c2ccccc2N(c2ccccc2)C[C@@]1(C)N (racemic) | > 10 | 0.631 | > 10 | – | – | > 10 | 3.98 | > 10 | > 10
